Only some compounds are listed: those with a hit (about 2% of all), similar ones and a draw of the others.
CSN inh – CSN deneddylation inhibition | Q92905 | Purified CSN, SCF-Nedd8-OG deneddylation, fluorescence polarization | inhibition, % at 12.5 µM | 0.38% of 360,000 active;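 active = pattern-corrected inhibition above about 35%, with an unprinted fluorescence ratio check between 0.5 and 1.5, limit read from the data, passing the limit was not always enough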;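 note: 0% = enzyme with substrate and 100% = substrate without enzyme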
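Assay system: purified human Csn5 enzyme expressed in HEK293T cells; measure: % inhibition; also added: SCFSkp2-Nedd8OG substrate at 10 nM final; technique: fluorescence polarization; times: reaction 90 min, room temperature; medium: Tris buffer pH 7.5, NaCl, DTT, Tween-20, trehalose, ovalbumin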
STEP block – STEP (human) phosphatase inhibition | 0.25% of 360,000 active | inhibition, % at 20 µM | recombinant STEP, OMFP fluorogenic substrate, fluorescence | P54829;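 active = inhibition at 20 µM, scaled per plate between control wells, above about 37%, limit read from the data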;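 note: 0% = DMSO with enzyme and substrate and 100% = substrate only without enzyme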
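System: STEP (striatal-enriched tyrosine phosphatase) enzyme, cell-free; medium: Bis-Tris pH 6.0 buffer with DTT, detergent; dosing: 20 µM, 1% DMSO; times: reaction 20 min, ambient temperature; detection: fluorescence, 480/540 nm; read-out basis: normalized % inhibition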
DNMT1 inh – blocks human DNA methyltransferase DNMT1; P26358; AID 588458; 0.83% of 360,000 active; inhibition (reported as % activation of signal), % at 10 µM; DNMT1 molecular beacon, Hinp1I cleavage, fluorescence; in the data active = inhibition above about 50%
Target sequence (P26358 504-1616 limits assumed): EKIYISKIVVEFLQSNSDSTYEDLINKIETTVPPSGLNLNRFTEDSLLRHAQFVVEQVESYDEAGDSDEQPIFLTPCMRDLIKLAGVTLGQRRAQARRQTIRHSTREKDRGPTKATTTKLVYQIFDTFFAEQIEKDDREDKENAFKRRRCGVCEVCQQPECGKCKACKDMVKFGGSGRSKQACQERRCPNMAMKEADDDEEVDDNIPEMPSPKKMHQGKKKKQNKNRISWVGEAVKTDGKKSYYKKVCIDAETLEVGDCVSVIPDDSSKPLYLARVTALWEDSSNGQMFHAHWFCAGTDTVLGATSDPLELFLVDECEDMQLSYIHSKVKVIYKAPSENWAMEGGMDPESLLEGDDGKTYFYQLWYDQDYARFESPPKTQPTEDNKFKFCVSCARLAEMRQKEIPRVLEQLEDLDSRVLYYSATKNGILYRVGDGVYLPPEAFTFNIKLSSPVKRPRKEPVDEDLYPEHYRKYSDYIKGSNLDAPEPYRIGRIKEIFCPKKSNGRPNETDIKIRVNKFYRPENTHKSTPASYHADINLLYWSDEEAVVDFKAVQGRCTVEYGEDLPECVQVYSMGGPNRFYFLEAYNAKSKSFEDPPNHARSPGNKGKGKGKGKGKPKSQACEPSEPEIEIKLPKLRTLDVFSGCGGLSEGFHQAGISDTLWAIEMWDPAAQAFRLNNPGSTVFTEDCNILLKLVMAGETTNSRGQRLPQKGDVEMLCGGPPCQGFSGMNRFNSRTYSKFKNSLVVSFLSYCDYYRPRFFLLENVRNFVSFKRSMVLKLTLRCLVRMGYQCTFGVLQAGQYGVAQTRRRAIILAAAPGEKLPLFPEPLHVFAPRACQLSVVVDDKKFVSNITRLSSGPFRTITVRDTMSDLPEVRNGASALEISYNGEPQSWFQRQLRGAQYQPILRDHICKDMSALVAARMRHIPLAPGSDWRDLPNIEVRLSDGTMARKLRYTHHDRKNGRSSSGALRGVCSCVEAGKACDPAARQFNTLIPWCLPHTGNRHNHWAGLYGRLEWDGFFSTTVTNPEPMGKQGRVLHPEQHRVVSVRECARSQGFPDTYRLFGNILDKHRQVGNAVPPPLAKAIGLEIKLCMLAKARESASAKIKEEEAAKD
SUMO1 PPI mod – alters human SUMO1 binding to SIM partners; SUMO1 binding to a labelled peptide, TR-FRET, 1 h; AID 602429; 0.33% of 360,000 active; inhibition, % at 20 µM; in the data active = inhibition above about 37%
Scp1 inh – blocks human Scp-1 phosphatase activity | inhibition, % at 20 µM | 0.88% of 340,000 active | Q9GZU7 | AID 493091 | Recombinant Scp1, phosphopeptide, malachite green phosphate absorbance;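 active = inhibition above about 50% at 20 µM, limit read from the data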;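 note: plate controls were DMSO wells with enzyme for no effect and wells lacking enzyme for full effect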
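Test system: SCP-1 phosphatase catalytic domain, residues 76-261; measured by: colorimetric phosphate reagent with accelerator and stabiliser, absorbance at 630 nm; timing: enzyme reaction 45 min at room temperature, colour 5 min, stabilisation 30 min; also added: Phosphorylated 17-residue peptide substrate; compound dosing: one concentration, 20 µM, with 1.0% DMSO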
LMPTP inh – LMPTP (human) inhibition; P24666; recombinant LMPTP-A, OMFP fluorogenic substrate, fluorescence intensity; inhibition, % at 20 µM; 0.22% of 360,000 active; AID 651560;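 active = compounds that cut the enzyme signal by at least half of the control window in the single-dose screen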;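 note: plate controls were DMSO wells with enzyme plus substrate for no effect and substrate without enzyme for full effect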
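Test system: LMPTP-A phosphatase enzyme; input: 0.625 nM LMPTP-A final; reagent: OMFP substrate, 400 µM final; compound dosing: 20 µM single dose, 3% DMSO; incubation: 50 min dark incubation at room temperature; measured by: endpoint fluorescence intensity from OMFP dephosphorylation; measure: % inhibition relative to no-enzyme and uninhibited control wells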
Scp1 confirm – confirmation of human Scp-1 phosphatase inhibitors; inhibition, % at 20 µM; recombinant SCP-1 catalytic domain, phosphate release, malachite green absorbance; shares compounds with Scp1 inh; 61% of 2,500 active;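 note: plate controls were DMSO with enzyme for no effect and buffer wells lacking enzyme for full effect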
MG interference – colorimetric interference in Scp-1 counter-screen | Colorimetric interference counterscreen, malachite green absorbance 630 nm | 2,500 tested, under 10 active | apparent inhibition (interference), % at 20 µM | shares compounds with Scp1 inh | AID 540313;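 note: compounds added after enzyme reaction finished so only phosphate colour detection is probed; plate controls were DMSO wells with completed Scp-1 reaction for no effect and substrate wells lacking enzyme for full effect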
Scp-1 Tm shift – binds human Scp-1, shifting its melting temperature | shares compounds with Scp1 inh | Recombinant SCP1, Sypro Orange thermal shift Tm | thermal shift relative to vanadate control, % at 40 µM | 25% of 1,500 active;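 active = substances whose mean melting-temperature shift, as a percentage of the reference inhibitor's shift, reaches about 5.3%, limit read from the data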;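 note: 0% = Tm of DMSO wells and 100% = Tm with sodium orthovanadate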
Beacon interf DR – beacon fluorescence artifact, dose response counter-screen; AID 602382; 200 tested, under 10 active; shares compounds with DNMT1 inh; IC50, µM; molecular beacon fluorescence, spectral interference counter-screen; call rule not given here
DNMT1 inh conf – DNMT1 inhibition confirmation, single concentration; 8% of 2,300 active; DNMT1 molecular beacon HinP1I cleavage, fluorescence; shares compounds with DNMT1 inh; AID 602385; inhibition, % at 10 µM;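 active = average inhibition of at least 30% in the single-concentration confirmation test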
DNMT1 interf – counter-screen for DNMT1 inhibitors: spectral interference. shares compounds with DNMT1 inh. 1% of 2,300 active. activation (fluorescence interference), % at 10 µM. DNMT1 molecular beacon spectral interference counterscreen, fluorescence 485/520;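 active = activation of at least 30% at 10 µM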;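 note: DNMT1 catalytic domain with a HinP1I cleavage step and a FAM/dabcyl DNA beacon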
The depositor's hits bear a star; · = not tested or not shown.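 Rule for the calls, unless noted: active = inhibition of at least 30% at 20 µM; inactive = the rest.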

SMILES | CSN inh | STEP block | DNMT1 inh | SUMO1 PPI mod | Scp1 inh | LMPTP inh | Scp1 confirm | MG interference | Scp-1 Tm shift | DNMT1 inh conf | DNMT1 interf | others
O=C1Cc2cc(S(=O)(=O)NCc3ccc(F)cc3)ccc2N1 | 2 | 0 | -1 | -2 | 0 | -1 | · | · | · | · | ·
N#Cc1cccc(NC(=O)CSc2ccccc2)c1 | 3 | -2 | 5 | 0 | 1 | -2 | · | · | · | · | ·
CCCN(C(=O)c1cccc(-n2cccc2)c1)c1c(N)n(Cc2ccccc2)c(=O)[nH]c1=O | 26 | 4 | 81* | 21 | 74* | 15 | 66* | -9 | -17 | 12 | 0
O=C(Nc1cccc([N+](=O)[O-])c1)c1cccc(C(=O)Nc2cccc([N+](=O)[O-])c2)c1 | 8 | 22 | 86* | 70* | 74* | 8 | 85* | -11 | 4 | 27 | 2
CCOc1cccc2cc(C(C)=O)oc12 | 2 | 8 | 0 | -5 | -11 | 0 | · | · | · | · | ·
N=C1/C(=C\c2ccc(Br)o2)C(=O)N=C2SC(CC(=O)N3CCCCC3)=NN12 | 31 | 18 | 94* | 46* | 80* | 34 | 48* | -11 | 12* | 15 | 6
CCCCCc1nnc(NC(=O)Cc2cccs2)s1 | 6 | 9 | 59* | 4 | 68* | 6 | 85* | 1 | 6.3* | 10 | 2
Cc1ccc(CN2C(=O)N/C(=C\c3cccn3-c3cccc(C(=O)O)c3)C2=O)cc1 | 30 | 5 | 91* | -10 | 64* | 4 | 57* | -20 | 0 | 9 | -2
COc1cccc(NC(=O)CN(C)C(=O)c2cc(-c3ccco3)nc3ccccc23)c1 | 11 | 4 | 55* | -5 | 64* | 12 | 61* | -12 | 5.3* | 3 | 0
CC(C)Cc1nn2c(=O)cc(CSCC(=O)Nc3ccccc3F)nc2s1 | 6 | 0 | -1 | 4 | 40 | 0 | · | · | · | · | ·
COC(=O)[C@H](Cc1ccccc1)NC(=O)/C=C/[C@H]1O[C@@H](n2ccc(=O)[nH]c2=O)[C@H](O)[C@@H]1O | -2 | 7 | 6 | 2 | · | -1 | · | · | · | · | ·
COc1ccc(CC(=O)N/N=C(\C)c2cccs2)cc1 | -1 | -2 | 1 | -10 | 0 | 0 | · | · | · | · | ·
Cc1ccc(-c2nc3s/c(=C\c4ccco4)c(=O)n3n2)cc1 | 38* | 5 | 79* | 4 | 67* | 4 | 49* | -7 | 5 | 5 | -1
CCOC(=O)c1cccc(NC(=O)CSc2nc3ccccc3c(=O)n2CC)c1 | 0 | 0 | -2 | 2 | -2 | 0 | · | · | · | · | ·
CCOC(=O)C1=C(O)/C(=C\c2ccc(CNC(=O)C(=O)Nc3ccccc3)o2)N=C1C | 41* | 8 | 101* | 32 | 97* | 37 | 62* | -13 | 6.2* | 6 | 0
NC(=S)N=Nc1c(O)n(CC(=O)Nc2ccccc2)c2ccccc12 | 3 | 0 | 5 | -3 | 0 | 1 | · | · | · | · | ·
COc1cccc(NC(=S)NC(=O)/C=C/c2ccco2)c1 | 16 | 0 | 32 | 16 | -5 | 12 | · | · | · | · | ·
CCOC(=O)C1=C(COC(=O)/C=C/c2ccco2)NC(=O)NC1C (stereo not drawn) | 19 | 31 | 72* | 12 | 66* | 7 | 55* | -6 | -7 | 7 | -3
N=C1C(c2nc3ccccc3s2)=C(O)CN1NC(=O)c1c[nH]c2ccccc12 | 21 | 37 | 65* | -7 | 64* | 35 | 54* | -15 | 4 | 2 | 0
CCC1=NN2C(=N)/C(=C\c3ccc(OCc4cc(=O)n5nc(CC)sc5n4)c(OC)c3)C(=O)N=C2S1 | 31 | 0 | 87* | 44* | 75* | 3 | 51* | -8 | 3 | 15 | 0
O=C(COc1ccc2c(c1)OCO2)Nc1nccs1 | 1 | -1 | 0 | 4 | 22 | 1 | · | · | · | · | ·
O=C(N/N=C/C=C/c1ccc(Br)cc1)C(O)c1ccccc1 (stereo not drawn) | -1 | 2 | 1 | -6 | -3 | -1 | · | · | · | · | ·
Cc1ccc(NC(=O)CN(C)C(=O)c2cccc(-n3cccc3)c2)cc1 | 29 | 9 | 100* | 48* | 91* | 18 | 72* | -5 | 2 | 34* | 2 | Beacon interf DR=>99
O=C(OCc1cc(=O)n2c(n1)sc1ccccc12)c1cccc(O)c1 | 20 | 0 | 98* | 12 | 79* | 8 | 58* | -19 | 5 | 23 | 5
C#CCSc1nsc(SCC#C)c1C#N | 19 | 14 | 77* | 11 | 80* | 26 | 66* | -16 | 1 | 16 | 2
CCCCn1c(N)c(N(CCOC)C(=O)c2cnccn2)c(=O)[nH]c1=O | -4 | 0 | 5 | 2 | -4 | -1 | · | · | · | · | ·
Cn1c(CO)c(-c2ccccc2)c2cc([N+](=O)[O-])ccc21 | -2 | -3 | -3 | -22 | -8 | 3 | · | · | · | · | ·
Cc1cc(C(=O)NCc2ccc(C(=O)O)o2)c(C)o1 | 5 | 4 | 78* | 4 | 56* | 0 | 52* | -10 | -13 | 8 | 2
CC(C)NC1CCC(Nc2ccnc3cc(Cl)ccc23)CC1 (stereo not drawn) | 1 | 0 | 35 | 4 | -2 | 6 | · | · | · | · | ·
O=C(CSc1cccc[n+]1[O-])Nc1cc2c(cc1Cl)C(=O)c1ccccc1C2=O | -9 | 49* | 92* | 41* | 85* | 50* | 11 | -20 | · | 2 | -10

Assay outcomes as filed in PubChem.
